Test results published in PubChem BioAssay AID588705 (Broad Institute, 2011).
Calls of active or inactive are those of the source. No rule for the calls is given here.

System: not listed separately
Assay: MDA-MB-231 breast cancer cell cytotoxicity, dose response, CellTiter-Glo luminescence, dry powder (AID 588705)
Conditions: MDA-MB-231 viability, CellTiter-Glo luminescence, 72 h
Method in brief: (§1)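 System: MDA231 breast cancer cells; input: 1000 cells per well at seeding; medium: serum-free DMEM/MEGM screening medium; schedule: 72 h compound exposure after 24 h attachment; technique: CellTiter-Glo luminescence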
For `O=C(N/N=C/c1ccc[nH]1)c1cc2ccccc2o1`, the outcome was “inactive”.

System: MDA-MB-231 viability, CellTiter-Glo luminescence, 72 h
Assay: as above
Conditions: not given
Method in brief: as §1
`Cc1cc(Cl)ccc1OCC(=O)N/N=C/c1ccc[nH]1` gave an AC50 of 16.7 µM. Compound `O=C(COc1ccc(Cl)cc1Cl)N/N=C/c1cnc[nH]1` has an AC50 of 31.6 µM. Work on `CC(C)(C)c1ccc2c(c1)OC(C(=O)N/N=C/c1ccc[nH]1)CO2` (configuration not stated) yielded an AC50 of 14.7 µM. For `O=C(COc1ccc(Cl)cc1Cl)N/N=C/c1ccc[nH]1`, the AC50 was 47.6 µM. For `O=C(COc1c(Cl)cc(Cl)cc1Cl)N/N=C/c1ccc[nH]1`, the AC50 was 2.81 µM. With `O=C(COc1cc(Cl)ccc1Cl)N/N=C/c1ccc[nH]1` the AC50 was 7.24 µM.
